In ChEMBL document CHEMBL1125516, “TSAO analogues. Stereospecific synthesis and anti-HIV-1 activity of 1-[2',5'-bis-O-(tert-butyldimethylsilyl)-beta-D-ribofuranosyl]-3'-spiro -5''- (4''-amino-1'',2''-oxathiole 2'',2''-dioxide) pyrimidine and pyrimidine-modified nucleosides” (J Med Chem, 1992):

What was measured:
[1] = system: MT4; assay: Concentration required to inhibit HIV-1 induced cytopathicity in MT-4 cells by 50%; type: functional, cell-based; details: Homo sapiens
Method in brief: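 HIV-1 IIIB-infected human MT-4 cells (HTLV-1-transformed), 5 x 10^5 cells/mL, infected at 100 CCID50 per mL of cell suspension, then mixed with compound dilutions. After 5 days, viable cells were counted by trypan blue staining in a blood-cell-counting chamber. EC50 is the concentration […]. Values are means of at least three to five independent experiments.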

[2] = system: MT4; assay: Cytotoxic concentration required to reduce MT-4 cell viability by 50%; type: functional; details: Homo sapiens
Method in brief: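 MT-4 cells (HTLV-1-transformed human T-lymphocytes) at 5 × 10^5 cells/mL were mock-infected and mixed 1:1 with serial dilutions of compound. After 5 days, viable cells were counted by trypan blue exclusion in a blood-cell-counting chamber. CC50 is the concentration reducing viable cell number by 50%. Values are means of at least three to five independent experiments.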

[3] = Selectivity index was defined as the ratio of CC50 to EC50; type: functional
Method in brief: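 The ratio is CC50/EC50. Both come from MT-4 cells at 5 × 10^5 cells/mL, mixed 1:1 with compound dilutions for 5 days, with viable cells counted by trypan blue. EC50 used cells infected with HIV-1 (IIIB) at 100 CCID50 per mL. CC50 used mock-infected cells. […] Values are means of three to five experiments.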

| Compound | EC50 [1] | CC50 [2] | Selectivity index [3] |
| --- | --- | --- | --- |
| Cc1cn([C@@H]2O[C@H](CO[Si](C)(C)C(C)(C)C)[C@@]3(OS(=O)(=O)C=C3N)[C@H]2O[Si](C)(C)C(C)(C)C)c(=O)n(C)c1=O | 59 nM | 240 µM | 4090 |
| CC(C)(C)[Si](C)(C)OC[C@H]1O[C@@H](n2ccc(=O)[nH]c2=O)[C@H](O[Si](C)(C)C(C)(C)C)C12OS(=O)(=O)C=C2N (some centres undefined) | 206 nM | 15 µM | 73 |
| C=CCn1c(=O)c(C)cn([C@@H]2O[C@H](CO[Si](C)(C)C(C)(C)C)[C@@]3(OS(=O)(=O)C=C3N)[C@H]2O[Si](C)(C)C(C)(C)C)c1=O | 233 nM | – | > 1420 |
| Cc1ccnc2c1NC(=O)c1cccnc1N2C1CC1 [NEVIRAPINE] | 128 nM | > 80 µM | > 625 |
| CCn1c(=O)c(C)cn([C@@H]2O[C@H](CO[Si](C)(C)C(C)(C)C)[C@@]3(OS(=O)(=O)C=C3N)[C@H]2O[Si](C)(C)C(C)(C)C)c1=O | 123 nM | 123 µM | 1000 |
| C=CCn1c(=O)ccn([C@@H]2O[C@H](CO[Si](C)(C)C(C)(C)C)[C@@]3(OS(=O)(=O)C=C3N)[C@H]2O[Si](C)(C)C(C)(C)C)c1=O | 615 nM | 8.9 µM | 15 |
| CC(C)=CCn1c(=O)c(C)cn([C@@H]2O[C@H](CO[Si](C)(C)C(C)(C)C)[C@@]3(OS(=O)(=O)C=C3N)[C@H]2O[Si](C)(C)C(C)(C)C)c1=O | 377 nM | 69 µM | 183 |
| CC(C)=CCN1Cc2cccc3[nH]c(=S)n(c23)C[C@@H]1C | 76 nM | > 80 µM | > 1050 |
| Cc1cn([C@@H]2O[C@H](COC(=O)c3ccccc3)[C@@]3(OS(=O)(=O)C=C3N)[C@H]2O[Si](C)(C)C(C)(C)C)c(=O)[nH]c1=O | > 15000 nM | 36 µM | < 2.5 |
| Cc1cn([C@@H]2O[C@H](CO[Si](C)(C)C(C)(C)C)[C@@]3(OS(=O)(=O)C=C3N)[C@H]2O[Si](C)(C)C(C)(C)C)c(=O)nc1N | 127 nM | 31 µM | 246 |
| Cc1cn([C@@H]2O[C@H](CO)[C@@]3(OS(=O)(=O)C=C3N)[C@H]2O[Si](C)(C)C(C)(C)C)c(=O)[nH]c1=O | > 80000 nM | 229 µM | < 2.5 |
| CC(C)(C)[Si](C)(C)OC[C@H]1O[C@@H](n2ccc(N)nc2=O)[C@H](O[Si](C)(C)C(C)(C)C)[C@]12OS(=O)(=O)C=C2N | 1000 nM | > 360 µM | > 360 |
| Cc1cn([C@@H]2O[C@H](CO[Si](C)(C)C(C)(C)C)C3(OS(=O)(=O)C=C3N)[C@H]2O[Si](C)(C)C(C)(C)C)c(=O)[nH]c1=O (some centres undefined) | 60 nM | 14 µM | – |
| CC(=O)O[C@H]1[C@H](n2cc(C)c(=O)[nH]c2=O)O[C@H](COC(=O)c2ccccc2)[C@@]12OS(=O)(=O)C=C2N | > 200000 nM | > 200 µM | – |
